ABCG2 block: ABCG2 efflux pump inhibitors, primary screen, multiplex with ABCB1, IgMXP3 cells, flow cytometry; hit rate 0.1% among 190,000; JC-1 efflux; inhibition, % at 6.6 µM; Broad substrate specificity ATP-binding cassette transporter ABCG2 (Homo sapiens), Q9UNQ0;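 active = inhibition above 80%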;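 note: 0% = DMSO and 100% = nicardipine control wells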
Target sequence (Q9UNQ0 whole entry, looked up): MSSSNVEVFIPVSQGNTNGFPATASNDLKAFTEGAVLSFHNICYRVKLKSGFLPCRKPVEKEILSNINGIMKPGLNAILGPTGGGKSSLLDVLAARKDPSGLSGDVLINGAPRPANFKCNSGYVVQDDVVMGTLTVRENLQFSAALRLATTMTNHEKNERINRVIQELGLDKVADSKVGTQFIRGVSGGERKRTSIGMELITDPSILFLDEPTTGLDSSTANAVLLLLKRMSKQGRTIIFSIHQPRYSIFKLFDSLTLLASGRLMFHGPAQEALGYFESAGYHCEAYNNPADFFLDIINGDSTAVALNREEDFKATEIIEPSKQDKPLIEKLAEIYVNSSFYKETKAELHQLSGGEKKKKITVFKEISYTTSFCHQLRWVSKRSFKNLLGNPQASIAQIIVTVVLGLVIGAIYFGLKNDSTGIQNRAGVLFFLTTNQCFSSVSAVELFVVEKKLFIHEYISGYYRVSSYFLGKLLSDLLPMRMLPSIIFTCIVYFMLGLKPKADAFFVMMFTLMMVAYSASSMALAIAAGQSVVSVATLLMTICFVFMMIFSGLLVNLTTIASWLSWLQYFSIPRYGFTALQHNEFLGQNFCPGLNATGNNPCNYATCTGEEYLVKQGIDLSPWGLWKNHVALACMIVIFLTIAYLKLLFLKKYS
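material = IgMXP3 (ABCG2) plus far-red-tagged CCRF-Adr (ABCB1) cells | amount = 3 million cells/mL, equal mix of both lines | also added = JC-1 transporter substrate | dosing = one concentration, 6.6 µM final | schedule = 10 min at 25 °C | measured by = flow cytometric JC-1 green MFI at 530 nm | read-out basis = percent efflux inhibition, scaled nicardipine 100% to DMSO 0%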
ABCB1 block: ABCB1 efflux pump inhibitors, primary screen, cell-based, multiplex, flow cytometry, ABCG2 counter-screen. CCRF-Adr cells, JC-1 efflux. inhibition, % at 6.6 µM. hit rate 0.067% among 190,000; in the data active = inhibition above about 40%;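 note: 0% = vehicle and 100% = reference inhibitor; higher value means more JC-1 retained so stronger ABCB1 efflux block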
Calb biofilm kill: clotrimazole potentiators killing C. albicans biofilm, primary screen, 4-compound mixtures; C. albicans biofilm persisters + clotrimazole, fluorescence viability; primary screen in compound mixtures of four per well; inhibition, % at 7.6 µM; hit rate 0.02% among 120,000; AID 1242, 2008;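 active = inhibition above 30.3% in the primary screen of four-compound pools, then above 30% when the compound was retested; inconclusive = passed the primary limit but could not be retested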;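 note: compounds exposed to preformed 24 h biofilms for 48 h; 0% = untreated biofilm control and 100% = clotrimazole plus chlorhexidine kill blank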
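Test system: C. albicans CAF4-2 wild-type biofilms; buffer or medium: RPMI/MOPS medium, pH 7.0; schedule: 24 h biofilm formation, then 48 h compound exposure, 37 °C; detection: Alamar Blue fluorescence; measure: percent inhibition of biofilm viability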
ROMK mod: ROMK potassium channel modulators, primary screen, cell-based, thallium flux, MLSMR library | hit rate 2% among 130,000 | B-score at 10 µM | Tet-inducible ROMK, thallium flux fluorescence; actives lie on both sides;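 active = signal ratio slope over the read window, or its plate-corrected B-score, at least 3 SD from the plate mean, either direction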;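 note: B-score of the F/F0 ratio slope over 7 to 12 s after thallium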
zfTRPN1 agonist: zebrafish TRPN1 channel agonists, primary screen, cell-based, HEK293, calcium fluorescence | transient receptor potential cation channel N1 (TRPN1/NompC), Danio rerio | HEK293 zebrafish TRPN1-YFP, Fluo-8 calcium fluorescence; 100% = response to 87 µM carbachol | activation, % at 3 µM | hit rate 0.18% among 220,000 | AID 1424, 2008;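 active = activation above its plate's cutoff, the mean activation of test wells on that plate plus 3 SD, cut at about 19% in these data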;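 note: 0% = DMSO alone and 100% = 87 µM carbachol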
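Material: zebrafish TRPN1-YFP in HEK293 cells; Doses: single test compound dose, 3 µM nominal, 0.3% DMSO; Timing: dye loading 1 h at 37 °C, then 30 min room temperature; Technique: intracellular calcium fluorescence with Fluo-8; Benchmarks: high carbachol 87 µM, low DMSO alone.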
TRPML3 ag: human TRPML3 channel agonists, primary screen, cell-based, HEK293 TRPML3-YFP, Fluo-8 calcium fluorescence, 3 µM. hit rate 0.29% among 220,000. 100% = the carbachol control signal. activation, % at 3 µM. Mucolipin-3 (Homo sapiens), Q8TDD5;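 active = activation above its plate's cutoff, the mean activation of the plate's test wells plus 3 SD, cut at about 12% in these data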;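 note: 0% = DMSO only wells and 100% = carbachol wells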
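Test system: TRPML3-YFP stable HEK293 cells. Doses: single point at 3 µM. Incubation: dye loading 1 h 37 °C then 30 min ambient, 125 s read. Signal: Fluo-8 calcium dye fluorescence, ex 470-495, em 515-575 nm. Measure: percent activation from peak-to-basal fluorescence ratio, scaled between DMSO and carbachol.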
ROMK hit retest: ROMK channel modulator hit retest, confirmation, cell-based, thallium flux, duplicate, resupplied hits. normalized thallium flux (F/F0 slope) at 10 µM. hit rate 54% among 3,000. fluorescence ratio; hits give low values. AID 1917, 2009. shares compounds with ROMK mod;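 active = Flux at 10 µM at least 3 SD below or above vehicle control mean in one or both replicates; inconclusive = no clear call, values can overlap the other calls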
The depositor's hits bear a star; ? = inconclusive; / = no result shown. The entries come from a sample that favours hits as a whole.

SMILES	ABCG2 block	ABCB1 block	Calb biofilm kill	ROMK mod	zfTRPN1 agonist	TRPML3 ag	ROMK hit retest
CCOc1ccccc1-c1c2cc(O)c(=O)cc-2oc2cc(O)c(O)cc12	-6	0	22	/	4	8	/
CCN(CC)c1ccc(/C=N/NC(=O)c2ccccn2)cc1	/	/	26	/	-1	0	/
CC1(C(=O)NCc2ccc(Cl)c(Cl)c2)Oc2cccnc2NC1=O (centres undefined)	1	0	0	-1.4	13	6	/
COc1ccccc1CNCC(=O)Nc1cc(S(=O)(=O)N2CCCCCC2)ccc1Cl	/	/	17	/	-2	2	0.066*
O=C(O)c1cc2nc(C3CC3)cc(C(F)(F)F)n2n1	1	0	/	/	3	1	/
NC(=O)c1ccccc1OC1CCC1	/	/	22	0.9	2	1	/
CCCCOC(=O)Nc1cc(C(=O)OC)ccc1C(=O)OC	13	0	/	3.8*	-2	1	0.073
COc1ccc(CC(=O)N2CCCc3ccccc32)cc1OC	9	1	/	-1.9	-1	1	/
O=c1[nH]c(=O)n(-c2ccccc2)c2c1C(C(F)(F)F)(C(F)(F)F)N=C(CCC1CCCCC1)N2	-1	0	5	-3.4*	0	1	0.062*
COC(=O)c1ccc(Oc2nc(C)cc(Oc3ccccc3)n2)cc1	1	0	/	-1.3	0	1	/
NC(=O)N/N=C/c1ccccc1OC(=O)c1ccccc1Br	18	1	-10	-3.2*	0	0	0.052*
Cc1cc(C)n(-c2nc(NCCN(C)C)c3c4c(sc3n2)CCCC4)n1	/	/	26	/	3	1	?
S=c1nc(C2CC2)[nH]c2ccccc12	-1	-1	/	/	1	1	/
Cc1ccccc1C(=O)Nc1ccc(-c2nnc(SC(C)C(=O)O)n2C)cc1 (centres undefined)	/	/	18	/	2	1	0.079
COc1ccc(OC)c(-c2cc(-c3cccnc3)nc(N)c2C#N)c1	/	/	13	3.5*	0	-1	0.076
N#Cc1cc(C(=O)c2cc(F)ccc2O)cn(-c2nccs2)c1=O	-2	0	8	-5*	28*	23*	0.03*
Cc1nc(Cl)nc(N(C)c2ccccc2)c1[N+](=O)[O-]	/	/	15	/	-3	-2	/
O=C(CCn1c2c(c3ccccc31)CCCC2)NNC(=O)c1ccc([N+](=O)[O-])cc1	0	0	9	/	0	0	0.048*
COC(=O)[C@H](Cc1ccccc1)NC(=O)N1CCN(c2ccccc2)CC1	/	/	27	/	2	1	/
CCOC(=O)c1sc2nc(COC(=O)c3c(F)cccc3F)[nH]c(=O)c2c1C	-1	-1	23	-2.4*	0	1	0.09
CSc1ccccc1NC(=O)CSc1nncs1	2	1	9	-0.53	0	-1	/
CCC(c1nnnn1C(C)(C)CC)N(CCN1CCOCC1)Cc1cc2cc(C)ccc2[nH]c1=O (centres undefined)	8	1	/	-4.8*	-1	1	?
Cn1c(=O)c2c(nc(Br)n2C/C=N/NC(N)=S)n(C)c1=O	/	/	19	/	3	1	/
Cc1cc(C)nc(/N=C2\NC(=O)CC(C(=O)O)N2c2ccc(Oc3ccccc3)cc2)n1 (centres undefined)	2	1	/	/	0	0	/
COC(=O)c1ccc(/C=C(\C#N)C(=O)NC(C)c2ccccc2)cc1 (centres undefined)	5	1	28	/	-1	0	0.049*
SMILES	ABCG2 block	ABCB1 block	Calb biofilm kill	ROMK mod	zfTRPN1 agonist	TRPML3 ag	ROMK hit retest
CCCNC(=S)N1CCN(C(c2ccccc2)c2ccccc2)CC1	-3	-1	-10	-3.2*	-2	0	0.082
CCN(CC)CC(=O)NC12CC3CC(CC(C3)C1)C2	3	1	/	-0.023	0	0	/
Cc1cccc(S(=O)(=O)Nc2ccc(-c3nc4ccc(C)cc4s3)cc2)c1	-5	0	3	/	0	0	0.079
COC(=O)CCN(C(=O)c1ccc(N2CCCC2)c([N+](=O)[O-])c1)c1ccccn1	9	2	15	-0.63	-2	1	/
COc1ccccc1-c1nc(COc2ccc(Cl)cc2Cl)no1	/	/	16	/	-1	0	/
C=CCNCC(O)COc1ccc(C(C)=O)cc1OC (centres undefined)	/	/	11	/	2	1	/
COc1ccc(C(=O)/C(C#N)=N/Nc2ccccc2[N+](=O)[O-])cc1	-1	0	7	3.8*	5	3	0.074
CN1CCN(Cc2c(O)ccc3cc(Br)ccc23)CC1	2	1	6	-0.95	1	1	/
O=C(Nc1ccccc1-c1ccccc1)NC1CC2CCCC(C1)N2CCc1ccccc1 (centres undefined)	3	1	17	-3.1*	-1	0	0.058*
OCc1cn(-c2ccccc2)nc1-c1ccc2c(c1)OCCO2	0	0	/	-0.23	2	1	/
CC[n+]1c(C)n(-c2ccccc2)c2ccc(C(=O)OC)cc21	1	0	10	-0.4	1	1	/
Oc1c(Cl)cc(Cl)cc1/C=N/c1nccs1	-1	-1	/	3.1*	0	0	0.1*
COc1ccc(C(CCN2CCCC(C)C2)c2c(OC)cc(OC)c3c2OC(=O)CC3c2cc(OC)c(OC)c(OC)c2)cc1 (centres undefined)	/	/	24	/	/	/	/
CCNC(=O)Cc1c(OC)ccc2cc(Br)ccc12	10	1	19	0.19	0	1	/
CCOC(=O)/C(=C\c1cccnc1)C(=O)c1cc(C(C)=O)c(Nc2ccccc2)s1	4	3	/	-3*	0	1	0.05*
N#CC1=C(N)C(C#N)(C#N)[C@H](c2c(F)cccc2F)[C@H]2CC3(CC=C12)OCCO3	-1	0	/	-3.6*	2	2	0.053*
CCc1ccc(-n2c(SCC(=O)Nc3cccc(S(=O)(=O)NC4=NCCCCC4)c3)nc3ccccc3c2=O)cc1	6	2	0	-2.7*	0	0	?
O=C(O)CC/C(=N\NC(=O)CNC(=O)c1ccc(F)cc1)c1ccccc1	/	/	23	/	-1	-1	/
CCc1ccc(Cn2nnc(C(=O)Nc3cccc(C)c3)c2N)cc1	0	0	/	/	2	2	/

Screening data: PubChem, several laboratories
